Assay results of several laboratories.
Each line is one published result; the experiments were not run side by side.
Target: Aurora kinase B (AURKB, Homo sapiens, UniProt Q96GD4)

SMILES | read-out | mode | technique | concentration | measurement | value
N#Cc1ccc(NC(=O)Nc2ccccc2)cc1 | cell-free assay |  | competition with immobilised ligand | 25 µM | remaining binding | 82%
COc1ccc2oc(-c3ccc4nc(N)oc4c3)c/c(=N\c3ccccc3NC(=O)CCN)c2c1 | cell-free assay |  |  | 1 µM | remaining signal | 99%
Cc1cc(O)c(-c2ccc([C@@H](C)CN(C)C)cc2)c2c1[nH]c(=O)c1sccc12 | enzyme activity | inhibitor |  | 0.1 µM | inhibition | 21.5%
CCCCC(=O)Nc1ccc(-c2ccc3ncn(CCC)c(=O)c3c2)cn1 | binding |  | competition with immobilised ligand | 0.5 µM | remaining binding | 76%
C1=C/COCc2cc(ccc2OCCN2CCCC2)Nc2nccc(n2)-c2cccc(c2)COC/1 | binding |  |  | 0.1 µM | remaining binding | 100%
C#Cc1cnc(Nc2ccnc(CO)c2)nc1Nc1ccccc1S(C)(=O)=NC#N (stereo not drawn) | cell-free assay |  |  | 1 µM | remaining signal | < 10%
C=CC(=O)N1CCC([C@@H]2CCNc3c(C(N)=O)c(-c4ccc(Oc5ccccc5)cc4)nn32)CC1 | enzyme activity | inhibitor |  | 1 µM | inhibition | 14%
CC(=O)ON=C1C=CC(=C(C#N)c2ccccc2)C=C1 | enzyme activity | inhibitor | ADP detection | 2 µM | activity vs control | 96%
C[C@H]1CC[C@H](n2c3cnccc3c3cnc(Nc4ccc5c(n4)CCN(C(=O)CO)C5)nc32)CC1 | cell-free assay |  | competition with immobilised ligand | 1 µM | remaining binding | 34%
C#Cc1cc(-c2cc(Nc3nc(N[C@@H](C)c4ccc(F)cn4)ncc3Cl)n[nH]2)ccc1C=O | enzyme activity | inhibitor |  | 0.2 µM | inhibition | 16.6%
CN1CCN(C(=O)c2ccc(NC(=O)Nc3ccc(N(C)c4ccnc(Nc5ccc(CS(C)(=O)=O)cc5)n4)cc3)cc2)CC1 | binding |  | competition with immobilised ligand | 1 µM | remaining binding | 0.4%
CO[C@@H]1[C@H](N(C)C(=O)c2ccccc2)C[C@H]2O[C@]1(C)n1c3ccccc3c3c4c(c5c6ccccc6n2c5c31)C(=O)NC4 | enzyme activity | inhibitor |  | 1 µM | inhibition | 94%
